According to ChEMBL document CHEMBL3526118, “Combination of GSH trapping and time-dependent inhibition assays as a predictive method of drugs generating highly reactive metabolites” (Drug Metab Dispos, 2011):

Tests used:
CYP2C9 = CYP2C9 (Homo sapiens, UniProt P11712); assay: in vitro
CYP1A2 = molecular target: T1, CYP1A2 (Homo sapiens, UniProt P05177); assay: in vitro
T1 sequence (P05177 whole entry): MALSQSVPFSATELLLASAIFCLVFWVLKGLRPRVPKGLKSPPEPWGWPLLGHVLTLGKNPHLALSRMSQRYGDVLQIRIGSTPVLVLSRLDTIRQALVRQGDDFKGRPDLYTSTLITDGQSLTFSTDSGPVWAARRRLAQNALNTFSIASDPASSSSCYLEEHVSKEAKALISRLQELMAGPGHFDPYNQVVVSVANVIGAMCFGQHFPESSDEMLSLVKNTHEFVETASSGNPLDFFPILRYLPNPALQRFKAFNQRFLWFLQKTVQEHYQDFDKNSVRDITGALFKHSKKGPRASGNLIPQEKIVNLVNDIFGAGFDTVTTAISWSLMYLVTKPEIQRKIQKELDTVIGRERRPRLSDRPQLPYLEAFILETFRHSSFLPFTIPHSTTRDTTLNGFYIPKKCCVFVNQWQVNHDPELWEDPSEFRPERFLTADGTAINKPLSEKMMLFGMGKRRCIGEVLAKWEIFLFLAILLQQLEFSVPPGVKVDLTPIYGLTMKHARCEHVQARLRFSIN

CYP2D6 [1] = molecular target: T2, CYP2D6 (Homo sapiens, UniProt P10635); assay: in vitro
CYP2B6 [2] = molecular target: T3, CYP2B6 (Homo sapiens, UniProt P20813); assay: in vitro
T3 sequence (P20813 whole entry): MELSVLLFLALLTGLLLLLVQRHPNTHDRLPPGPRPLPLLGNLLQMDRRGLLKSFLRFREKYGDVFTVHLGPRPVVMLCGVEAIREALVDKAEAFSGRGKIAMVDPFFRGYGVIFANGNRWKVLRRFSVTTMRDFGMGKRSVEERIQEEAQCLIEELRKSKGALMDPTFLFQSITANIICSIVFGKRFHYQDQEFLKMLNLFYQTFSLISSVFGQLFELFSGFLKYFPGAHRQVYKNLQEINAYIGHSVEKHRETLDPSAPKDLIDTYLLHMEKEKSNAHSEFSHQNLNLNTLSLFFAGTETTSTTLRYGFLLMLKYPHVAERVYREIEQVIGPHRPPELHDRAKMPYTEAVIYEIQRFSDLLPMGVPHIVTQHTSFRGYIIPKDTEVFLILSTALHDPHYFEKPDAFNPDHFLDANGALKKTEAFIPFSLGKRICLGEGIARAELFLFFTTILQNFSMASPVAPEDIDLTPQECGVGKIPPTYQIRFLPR

CYP3A4 [3] = molecular target: T4, CYP3A4 (Homo sapiens, UniProt P08684); assay: Time dependent inhibition of CYP3A4 (unknown origin) at 10 uM by LC/MS system; type: ADME
Procedure, shortened: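 CYP3A4: human liver microsomes at 0.5 mg/mL in preincubation, 0.1 M sodium phosphate, NADPH-generating system, 0 or 30 min. Ten-fold dilution into incubation with 2.5 μM midazolam (final), 10 min. Each value is relative to the matched control without inhibitor. % enzyme inactivation = 100 × [1 − %control(30 min)/%control(0 min)]; 10% threshold.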

CYP2C8 [4] = molecular target: T5, CYP2C8 (Homo sapiens, UniProt P10632); assay: in vitro
T5 sequence (P10632 whole entry): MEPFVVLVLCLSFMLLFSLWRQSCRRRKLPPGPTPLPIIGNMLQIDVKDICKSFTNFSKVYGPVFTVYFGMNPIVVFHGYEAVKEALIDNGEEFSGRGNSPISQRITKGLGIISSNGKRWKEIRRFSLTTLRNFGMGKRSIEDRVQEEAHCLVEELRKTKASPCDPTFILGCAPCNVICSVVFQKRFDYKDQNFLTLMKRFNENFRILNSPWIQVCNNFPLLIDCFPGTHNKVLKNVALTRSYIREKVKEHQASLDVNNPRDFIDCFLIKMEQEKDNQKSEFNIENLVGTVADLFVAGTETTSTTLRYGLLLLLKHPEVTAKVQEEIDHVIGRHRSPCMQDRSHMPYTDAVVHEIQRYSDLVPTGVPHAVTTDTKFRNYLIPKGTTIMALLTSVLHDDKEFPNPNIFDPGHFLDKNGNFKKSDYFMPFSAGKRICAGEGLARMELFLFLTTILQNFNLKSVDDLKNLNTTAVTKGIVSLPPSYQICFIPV

CYP2C8 [5] = molecular target: T5, CYP2C8; assay: Time dependent inhibition of CYP2C8 (unknown origin) at 30 uM by LC/MS system; type: ADME
Procedure, shortened: (§1)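 CYP2C8 in human liver microsomes (1.0 mg/mL in preincubation), 0.1 M sodium phosphate, NADPH-generating system. Preincubation 0 or 30 min, then ten-fold dilution into incubation with 10 μM paclitaxel (final) for 10 min. Activity is taken relative to the matched no-inhibitor control. % inactivation = 100 × [1 − %control(30 min)/%control(0 min)]; threshold 10%.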

Liver microsome [6] = assay: Covalent binding in human liver microsomes measured per mg of protein using radiolabelled compound at 10 uM after 1 hr incubation by liquid scintillation counting
Liver microsome [7] = assay: Metabolic activation in human liver microsomes assessed as [3H]GSH adduct formation rate measured per mg of protein at 100 uM by [3H]GSH trapping assay
CYP3A4 [8] = molecular target: T4, CYP3A4; assay: in vitro
Liver microsome [9] = details: human, microsomes, 100 µM
CYP2D6 [10] = molecular target: T2, CYP2D6; assay: Time dependent inhibition of CYP2D6 (unknown origin) at 10 uM by LC/MS system; type: ADME
Procedure, shortened: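 CYP2D6 activity was measured with 30 μM dextromethorphan (final) after 0 or 30 min preincubation of compound with human liver microsomes (1.0 mg/mL) and NADPH-generating system in 0.1 M sodium phosphate. A ten-fold dilution was followed by a 10-min incubation. % inactivation = 100 × [1 − %control(30 min)/%control(0 min)]; threshold 10%.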

[11] = Intrinsic clearance for reactive metabolites formation assessed as summation of [3H]GSH adduct formation rate-based reactive metabolites formation and cytochrome P450 (unknown origin) inactivation rate-based reactive metabolites formation; details: human
CYP2C19 = CYP2C19 (Homo sapiens, UniProt P33261); assay: in vitro
CYP2B6 [12] = molecular target: T3, CYP2B6; assay: Time dependent inhibition of CYP2B6 (unknown origin) at 10 uM by LC/MS system; type: ADME
Procedure, shortened: as §1, with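 “CYP2B6” for “CYP2C8”, “solution containing 50” for “with 10”, “bupropion” for “paclitaxel”, “expressed as percent of” for “taken relative to”, “control(30 min)/control(0” for “%control(30 min)/%control(0”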

CYP2C8 [13] = molecular target: T5, CYP2C8; assay: Time dependent inhibition of CYP2C8 (unknown origin) at 3 uM by LC/MS system; type: ADME
Procedure, shortened: as §1

[14] = Intrinsic clearance for reactive metabolites formation per mg of protein based on cytochrome P450 (unknown origin) inactivation rate by TDI assay; details: human
CYP2C8 [15] = molecular target: T5, CYP2C8; assay: Time dependent inhibition of CYP2C8 (unknown origin) at 10 uM by LC/MS system; type: ADME
Procedure, shortened: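 CYP2C8 in human liver microsomes (1.0 mg/mL in preincubation), 0.1 M sodium phosphate, NADPH-generating system. Preincubation 0 or 30 min, then ten-fold dilution into incubation with 10 μM paclitaxel (final) for 10 min.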

T2 sequence (P10635 whole entry): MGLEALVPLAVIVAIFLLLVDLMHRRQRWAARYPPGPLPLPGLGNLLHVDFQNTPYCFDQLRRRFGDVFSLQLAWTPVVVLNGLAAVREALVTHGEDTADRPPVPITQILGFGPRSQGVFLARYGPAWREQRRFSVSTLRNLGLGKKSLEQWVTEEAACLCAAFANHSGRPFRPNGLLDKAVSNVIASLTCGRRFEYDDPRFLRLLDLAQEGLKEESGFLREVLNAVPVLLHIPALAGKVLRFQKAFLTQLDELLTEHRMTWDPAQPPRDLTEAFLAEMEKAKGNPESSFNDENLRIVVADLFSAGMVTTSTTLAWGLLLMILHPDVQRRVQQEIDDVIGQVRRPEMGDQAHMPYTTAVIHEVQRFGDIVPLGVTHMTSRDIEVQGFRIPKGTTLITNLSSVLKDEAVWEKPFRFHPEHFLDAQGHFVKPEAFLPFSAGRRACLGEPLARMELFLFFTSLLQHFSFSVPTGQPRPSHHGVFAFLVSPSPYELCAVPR
Chain of CYP2C9 (P11712 whole entry): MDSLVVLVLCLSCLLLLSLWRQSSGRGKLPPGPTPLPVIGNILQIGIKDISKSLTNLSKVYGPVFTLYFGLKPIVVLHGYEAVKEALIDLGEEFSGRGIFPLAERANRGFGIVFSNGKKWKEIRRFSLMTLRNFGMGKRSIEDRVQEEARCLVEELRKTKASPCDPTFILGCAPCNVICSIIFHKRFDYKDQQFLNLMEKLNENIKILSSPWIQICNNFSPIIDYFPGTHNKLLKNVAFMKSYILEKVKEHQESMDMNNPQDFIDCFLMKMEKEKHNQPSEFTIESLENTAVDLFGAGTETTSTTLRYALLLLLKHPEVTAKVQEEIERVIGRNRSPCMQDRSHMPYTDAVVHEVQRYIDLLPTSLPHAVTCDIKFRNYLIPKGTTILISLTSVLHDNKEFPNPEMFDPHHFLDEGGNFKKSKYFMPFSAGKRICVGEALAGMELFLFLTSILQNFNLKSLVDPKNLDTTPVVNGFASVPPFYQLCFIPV
T4 sequence (P08684 whole entry): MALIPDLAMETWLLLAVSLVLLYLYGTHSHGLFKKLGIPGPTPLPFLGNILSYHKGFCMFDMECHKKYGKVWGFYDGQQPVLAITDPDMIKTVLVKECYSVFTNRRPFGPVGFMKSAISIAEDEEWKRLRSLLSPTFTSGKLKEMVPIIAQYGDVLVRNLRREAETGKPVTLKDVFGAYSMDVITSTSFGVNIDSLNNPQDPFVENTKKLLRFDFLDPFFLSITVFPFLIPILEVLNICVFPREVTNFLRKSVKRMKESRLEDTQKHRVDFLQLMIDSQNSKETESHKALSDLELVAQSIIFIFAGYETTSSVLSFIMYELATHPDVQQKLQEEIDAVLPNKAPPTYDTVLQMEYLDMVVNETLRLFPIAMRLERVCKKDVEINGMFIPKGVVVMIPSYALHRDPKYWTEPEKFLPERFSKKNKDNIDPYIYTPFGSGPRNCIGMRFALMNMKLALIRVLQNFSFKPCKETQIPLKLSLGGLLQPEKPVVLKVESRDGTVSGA
Chain of CYP2C19 (P33261 whole entry): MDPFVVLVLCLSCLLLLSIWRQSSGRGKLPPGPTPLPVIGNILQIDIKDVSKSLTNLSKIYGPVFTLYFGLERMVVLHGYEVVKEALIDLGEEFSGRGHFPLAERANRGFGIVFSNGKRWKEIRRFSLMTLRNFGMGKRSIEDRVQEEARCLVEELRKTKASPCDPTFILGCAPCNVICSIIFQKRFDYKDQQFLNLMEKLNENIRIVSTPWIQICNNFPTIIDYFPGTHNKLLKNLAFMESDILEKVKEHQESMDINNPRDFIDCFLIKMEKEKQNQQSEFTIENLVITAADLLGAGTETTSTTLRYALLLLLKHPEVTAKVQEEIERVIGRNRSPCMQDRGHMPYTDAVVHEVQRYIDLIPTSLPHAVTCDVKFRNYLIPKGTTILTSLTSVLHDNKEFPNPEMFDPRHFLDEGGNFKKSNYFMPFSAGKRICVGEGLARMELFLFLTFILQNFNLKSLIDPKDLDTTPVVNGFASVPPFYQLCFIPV

SMILES	inhibition at 100 µM (CYP2C9)	inhibition at 100 µM (CYP1A2)	inhibition at 100 µM (CYP2D6 [1])	inhibition at 100 µM (CYP2B6 [2])	inhibition at 10 µM (CYP3A4 [3])	inhibition at 100 µM (CYP2C8 [4])	inhibition at 30 µM (CYP2C8 [5])	PB (Liver microsome [6])	Drug metabolism (Liver microsome [7])	inhibition at 100 µM (CYP3A4 [8])	CLH (Liver microsome [9])	inhibition at 10 µM (CYP2D6 [10])	clearance [11]	inhibition at 100 µM (CYP2C19; microsomes)	inhibition at 10 µM (CYP2B6 [12])	inhibition at 3 µM (CYP2C8 [13])	clearance [14]	inhibition at 100 µM (CYP2C19; human liver microsomes)	inhibition at 10 µM (CYP2C8 [15])
CC(=O)Nc1ccc(O)cc1 [ACETAMINOPHEN]	< 10%	< 10%	< 10%	< 10%	< 10%	< 10%	–	–	–	–	–	–	–	–	–	–	–	–	–
CCN(CC)Cc1cc(Nc2ccnc3cc(Cl)ccc23)ccc1O [AMODIAQUINE]	< 10%	< 10%	–	< 10%	–	–	< 10%	208.1 pmol	2.1 pmol/min	< 10%	0.021 µL/min/mg	< 10%	0.021 µL/min/mg	< 10%	–	–	–	–	–
CCc1oc2ccccc2c1C(=O)c1cc(Br)c(O)c(Br)c1 [BENZBROMARONE]	–	12%	< 10%	–	< 10%	–	–	389.9 pmol	3 pmol/min	–	0.03 µL/min/mg	–	0.032 µL/min/mg	–	< 10%	< 10%	0.002 µL/min/mg	< 10%	–
NC(=O)N1c2ccccc2C=Cc2ccccc21 [CARBAMAZEPINE]	< 10%	< 10%	< 10%	< 10%	< 10%	< 10%	–	3.3 pmol	metabolite_not_detected	–	–	–	–	< 10%	–	–	–	–	–
O=C(O)Cc1ccccc1Nc1c(Cl)cccc1Cl [DICLOFENAC]	< 10%	< 10%	< 10%	< 10%	–	< 10%	–	–	1 pmol/min	< 10%	0.01 µL/min/mg	–	0.01 µL/min/mg	< 10%	–	–	–	–	–
CC(C)C(=O)Nc1ccc([N+](=O)[O-])c(C(F)(F)F)c1 [FLUTAMIDE]	< 10%	< 10%	< 10%	< 10%	–	< 10%	–	178 pmol	2 pmol/min	< 10%	0.02 µL/min/mg	–	0.02 µL/min/mg	–	–	–	–	< 10%	–
Cc1ccnc2c1NC(=O)c1cccnc1N2C1CC1 [NEVIRAPINE]	< 10%	< 10%	< 10%	< 10%	–	< 10%	–	19.1 pmol	1.2 pmol/min	< 10%	0.012 µL/min/mg	–	0.013 µL/min/mg	–	–	–	0.001 µL/min/mg	12%	–
Cc1cc2c(s1)Nc1ccccc1N=C2N1CCN(C)CC1 [OLANZAPINE]	< 10%	< 10%	63%	< 10%	–	< 10%	–	138.9 pmol	11.3 pmol/min	< 10%	0.113 µL/min/mg	–	0.119 µL/min/mg	–	–	–	0.006 µL/min/mg	< 10%	–
O=C1NC(=O)C(c2ccccc2)(c2ccccc2)N1 [PHENYTOIN]	< 10%	< 10%	< 10%	< 10%	–	< 10%	–	4.4 pmol	1.2 pmol/min	< 10%	0.012 µL/min/mg	–	0.012 µL/min/mg	< 10%	–	–	–	–	–
CCc1ccc(CCOc2ccc(CC3SC(=O)NC3=O)cc2)nc1 (configuration not stated) [PIOGLITAZONE]	< 10%	< 10%	< 10%	38%	–	–	< 10%	353 pmol	metabolite_not_detected	61%	–	–	0.036 µL/min/mg	–	–	–	0.036 µL/min/mg	< 10%	–
CN(CCOc1ccc(CC2SC(=O)NC2=O)cc1)c1ccccn1 (configuration not stated) [ROSIGLITAZONE]	< 10%	< 10%	–	< 10%	–	–	–	516.1 pmol	2.2 pmol/min	–	0.022 µL/min/mg	–	0.048 µL/min/mg	–	–	–	0.028 µL/min/mg	< 10%	< 10%
CC/C(=C(\c1ccccc1)c1ccc(OCCN(C)C)cc1)c1ccccc1 [TAMOXIFEN]	–	< 10%	–	< 10%	–	–	–	11.5 pmol	metabolite_not_detected	< 10%	–	–	–	< 10%	–	–	–	–	< 10%
CC(=O)CC(c1ccccc1)c1c(O)c2ccccc2oc1=O (configuration not stated) [WARFARIN]	< 10%	19%	< 10%	< 10%	–	< 10%	–	15.9 pmol	metabolite_not_detected	< 10%	–	–	0.003 µL/min/mg	–	–	–	0.003 µL/min/mg	< 10%	–
